Data as given in ChEMBL document CHEMBL5338772, “Stereochemical Control of Splice Modulation in FD-895 Analogues” (J Med Chem, 2023).
The source made the active and inactive calls. The calls are words filed in the database; no cut-off is given here.

How the values were obtained:
[1] = test system: HCT-116; test: Cytotoxicity against human HCT-116 cells assessed as reduction in cell viability at 500 nM incubated for 24 hrs by MTS assay; type: toxicity, cell-based; details: hct-116, 24 h, 0.5 µM
In short: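 HCT-116 cells plated at 5 × 10³ cells/well in supplemented McCoy's 5a and grown 24 h at 37 °C, 5% CO₂. Compound given at 500 nM, the top dose of the 24 h splicing series, in 0.5% DMSO for 24 h. Cells washed with PBS, MTS reagent added for 2 h at 37 °C, A490 read against A690.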

[2] = test system: SF3A1 pre-mRNA; test: Modulation of splicing in SF3A1 pre-mRNA in human HCT-116 cells assessed as intron 6 retention level at 2.6 uM incubated for 4 hrs by qRT-PCR analysis; type: functional, cell-based; details: filed as modulator
[3] = Cytotoxicity against human HCT-116 cells assessed as cell growth inhibition incubated for 72 hrs by MTS assay; type: toxicity, cell-based
In short: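 HCT-116 cells (ATCC; split every other day, no more than five generations, mycoplasma-tested) plated at 5 × 10³ cells/well in supplemented McCoy's 5a and grown 24 h at 37 °C, 5% CO₂. Compound added from DMSO (0.5% DMSO final) for 72 h. Cells washed with PBS, MTS reagent added for 2 h at 37 °C, A490 read against A690. GI₅₀ fitted from dose curves of 3 biological replicates.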

[4] = test system: HCT-116; test: Cytotoxicity against human HCT-116 cells assessed as reduction in cell viability at 2.6 uM incubated for 4 hrs by MTS assay; type: toxicity, cell-based; details: hct-116, 4 h
[5] = test system: DNAJB1 pre-mRNA; test: Modulation of splicing in DNAJB1 pre-mRNA in human HCT-116 cells assessed as intron 2 retention level at 2.6 uM incubated for 4 hrs by qRT-PCR analysis; type: functional, cell-based; details: filed as modulator
[6] = test system: HCT-116; test: Effect on AURKA mRNA expression in human HCT-116 cells at 100 to 500 nM incubated for 24 hrs by qRT-PCR analysis; type: functional, cell-based; details: dose 100-500 nM
In short: (§1)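 HCT-116 cells in supplemented McCoy's 5a with 0.5% DMSO, treated 24 h at 100, 250 or 500 nM; untreated cells as control. Total RNA isolated, 1 µg DNase I-treated, reverse transcribed. qPCR on 5 ng cDNA with 2.5 µM each primer, 40 cycles of 95 °C 30 s, 55 °C 60 s, 72 °C 60 s. Splice-event primers for intron retention or exon skipping; SF2 primers measure total expression. 2^-CT method relative to GAPDH, untreated set at 1.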

[7] = test system: SF3A3 pre-mRNA; test: Modulation of splicing in SF3A3 pre-mRNA in human HCT-116 cells assessed as intron 5 retention at 100 to 500 nM incubated for 24 hrs by qRT-PCR analysis; type: functional, cell-based; details: filed as modulator, dose 100-500 nM; in short: as §1
[8] = test system: SF3A3 pre-mRNA; test: Modulation of splicing in SF3A3 pre-mRNA in human HCT-116 cells assessed as intron 5 retention level at 2.6 uM incubated for 4 hrs by qRT-PCR analysis; type: functional, cell-based; details: filed as modulator
[9] = test system: SF3B2 pre-mRNA; test: Modulation of splicing in SF3B2 pre-mRNA in human HCT-116 cells assessed as intron 10 retention level at 2.6 uM incubated for 4 hrs by qRT-PCR analysis; type: functional, cell-based; details: filed as modulator
In short: (§2)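 HCT-116 cells in supplemented McCoy's 5a, compound added from DMSO stock to a final 0.5% DMSO, 4 h at a single standardized concentration per analogue. Total RNA isolated and DNase-treated (1 µg). qPCR used 2.5 µM each primer on 5 ng cDNA, 40 cycles. Intron retention was computed by the 2^-CT method relative to GAPDH and expressed versus untreated cells set to 1.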

[10] = test system: SF3B1 pre-mRNA; test: Modulation of splicing in SF3B1 pre-mRNA in human HCT-116 cells assessed as intron 13 retention level at 2.6 uM incubated for 4 hrs by qRT-PCR analysis; type: functional, cell-based; details: filed as modulator; in short: as §2
[11] = test system: DNAJB1 pre-mRNA; test: Modulation of splicing in DNAJB1 pre-mRNA in human HCT-116 cells assessed as intron 2 retention at 100 to 500 nM incubated for 24 hrs by qRT-PCR analysis; type: functional, cell-based; details: dose 100-500 nM; in short: as §1
[12] = test system: HCT-116; test: Downregulation of SF3 mRNA expression in human HCT-116 cells at 2.6 uM incubated for 4 hrs by qRT-PCR analysis; type: functional, cell-based
[13] = test system: HCT-116; test: Downregulation of SF2 mRNA expression in human HCT-116 cells at 100 to 500 nM incubated for 24 hrs by qRT-PCR analysis; type: functional, cell-based; details: dose 100-500 nM; in short: as §1
[14] = test system: HCT-116; test: Downregulation of PLK-1 mRNA expression in human HCT-116 cells at 100 to 500 nM incubated for 24 hrs by qRT-PCR analysis; type: functional, cell-based; details: dose 100-500 nM; in short: as §1
[15] = test system: SF3B2 pre-mRNA; test: Modulation of splicing in SF3B2 pre-mRNA in human HCT-116 cells assessed as intron 10 retention at 100 to 500 nM incubated for 24 hrs by qRT-PCR analysis; type: functional, cell-based; details: dose 100-500 nM
In short: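 HCT-116 cells in supplemented McCoy's 5a with 0.5% final DMSO were treated for 24 h at 100, 250 or 500 nM. Total RNA isolated and DNase-treated (1 µg). qPCR used 2.5 µM each primer on 5 ng cDNA, 40 cycles. Intron retention was computed by the 2^-CT method relative to GAPDH and expressed versus untreated cells set to 1.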

[16] = test system: SF3B1 pre-mRNA; test: Modulation of splicing in SF3B1 pre-mRNA in human HCT-116 cells assessed as intron 13 retention level at 5.6 uM incubated for 4 hrs by qRT-PCR analysis; type: functional, cell-based; details: filed as modulator; in short: as §2
[17] = test system: SF3A3 pre-mRNA; test: Modulation of splicing in SF3A3 pre-mRNA in human HCT-116 cells assessed as intron 5 retention level at 5.6 uM incubated for 4 hrs by qRT-PCR analysis; type: functional, cell-based; details: filed as modulator
[18] = test system: DNAJB1 pre-mRNA; test: Modulation of splicing in DNAJB1 pre-mRNA in human HCT-116 cells assessed as intron 2 retention level at 5.6 uM incubated for 4 hrs by qRT-PCR analysis; type: functional, cell-based; details: filed as modulator
[19] = test system: AURKA pre-mRNA; test: Modulation of splicing in AURKA pre-mRNA in human HCT-116 cells assessed as effect on exon 4 skipping at 5.6 uM incubated for 4 hrs by qRT-PCR analysis; type: functional, cell-based; details: filed as modulator
[20] = test system: SF3B2 pre-mRNA; test: Modulation of splicing in SF3B2 pre-mRNA in human HCT-116 cells assessed as intron 10 retention level at 5.6 uM incubated for 4 hrs by qRT-PCR analysis; type: functional, cell-based; details: filed as modulator; in short: as §2
[21] = test system: SF3A1 pre-mRNA; test: Modulation of splicing in SF3A1 pre-mRNA in human HCT-116 cells assessed as intron 6 retention level at 5.6 uM incubated for 4 hrs by qRT-PCR analysis; type: functional, cell-based; details: filed as modulator
[22] = test system: HCT-116; test: Cytotoxicity against human HCT-116 cells assessed as reduction in cell viability at 5.6 uM incubated for 4 hrs by MTS assay; type: toxicity, cell-based; details: hct-116, 4 h

CC[C@H](OC)[C@@H](C)[C@H]1O[C@@H]1[C@@H](O)[C@H](C)/C=C/C=C(\C)[C@H]1OC(=O)C[C@@H](O)CC[C@@](C)(O)[C@@H](OC(C)=O)/C=C/[C@@H]1C
Activity [1]: Non-Toxic
Activity [2]: > 3
GI50 at 72 h [3]: 0.143 µM
Activity [4]: Non-Toxic
Activity [5]: > 3
Activity [6]: Active
Activity [7]: Active
Activity [8]: < 3
Activity [9]: > 3
Activity [10]: < 3
Activity [11]: inactive
Activity [12]: Active
Activity [13]: inactive
Activity [14]: Active
Activity [15]: inactive

CC[C@@H](OC)[C@H](C)[C@H]1O[C@@H]1[C@@H](O)[C@H](C)/C=C/C=C(\C)[C@H]1OC(=O)C[C@H](O)CC[C@@](C)(O)[C@@H](OC(C)=O)/C=C/[C@@H]1C
Activity [1]: Non-Toxic
Activity [16]: < 3
GI50 at 72 h [3]: 0.285 µM
Activity [17]: < 3
Activity [18]: > 3
Activity [19]: Active
Activity [20]: > 3
Activity [21]: > 3
Activity [22]: Non-Toxic
